Test results: article PMC3899497 (Clinical Pharmacokinetics, 2013)
Where two headings read alike, the source gives them in different places.

What was measured:
[1] = cited from earlier work
[2] = format: in vivo, human; settings: for Plasma concentration at 6 h after clopidogrel administration: most subjects, LLOQ 0.25 ng/mL; for AUC(0-inf) / AUC(0-t) / Vd/F / half-life: human, po
[3] = tested on: ADP-induced platelet aggregation; assay: ADP-induced whole-blood platelet aggregation, Multiplate impedance aggregometer; format: in vivo, human
In short: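 Caucasian patients from central Poland undergoing coronary or peripheral interventions received the test drug orally, fasting, 75 mg daily for 7 days beforehand. Blood was drawn 2–3 h post-dose into hirudin tubes, diluted 1:1 with 0.9 % NaCl, and stirred 3 min at 37 °C. ADP was added at 6.4 μmol/L, and impedance was recorded for 6 min. Aggregation was expressed as AUC (AU·min).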

[4] = cited from earlier work; remark: listed apart in the source
[5] = patients, oral clopidogrel 75 mg for 7 days, plasma
[6] = patients, oral clopidogrel 75 mg, plasma
[7] = patients, single oral clopidogrel 300 mg loading dose, plasma
[8] = patients, single oral clopidogrel 300 mg, plasma
[9] = clopidogrel 75 mg, diabetes mellitus no (n = 19)
[10] = clopidogrel 75 mg, diabetes mellitus yes (n = 11)
[11] = clopidogrel 75 mg, proton-pump inhibitors no (n = 15)
[12] = clopidogrel 75 mg, proton-pump inhibitors yes (n = 13)
[13] = clopidogrel 75 mg, single subject
[14] = healthy volunteers, clopidogrel 75 mg, ref 10
[15] = clopidogrel 75 mg maintenance dose, 6.4 μmol/L ADP

SMILES: COC(=O)[C@H](c1ccccc1Cl)N1CCC(S)/C(=C\C(=O)O)C1 (some centres unmarked) [CTM]
- C max ([1]; healthy control subjects, clopidogrel 600 mg): 14.5 ng/mL
- Concentrations in plasma ([1]; method not distinguishing H3 and H4 isomers): > 20 ng/mL
- C max ([1]; patients with a history of stent thrombosis, clopidogrel 600 mg): 3.2 ng/mL

SMILES: O=C(O)[C@H](c1ccccc1Cl)N1CCc2sccc2C1 [CLPM]
- C max in plasma relative to that of the parent drug ([2]; patients, clopidogrel 75 and 300 mg): thousand-fold greater
- C max (mean ± SD) [2, 5]: 2,516 ± 1,754 ng/mL
- AUCt (mean ± SD) [2, 6]: 11,077 ± 7,768 ng·h/mL
- AUC∞ (mean ± SD) [2, 6]: 12,383 ± 8,552 ng·h/mL
- t max (mean ± SD) [2, 6]: 1.37 ± 0.74 h
- C max (mean ± SD) [2, 7]: 8,464 ± 3,772 ng/mL
- AUCt (mean ± SD) [2, 8]: 32,979 ± 12,321 ng·h/mL
- AUC∞ (mean ± SD) [2, 8]: 37,249 ± 13,861 ng·h/mL
- t max (mean ± SD) [2, 8]: 1.61 ± 1.21 h

SMILES: COC(=O)[C@H](c1ccccc1Cl)N1CCC(S)/C(=C\C(=O)O)C1 (some centres unmarked) [H4]
- Exposure to H4 relative to exposure to the H3 isomer ([2]; after clopidogrel 300 mg (n = 3)): two times greater
- AUCt (mean ± SD) [2, 9]: 10.46 ± 9.78 ng·h/mL
- C max (mean ± SD) [2, 9]: 6.61 ± 6.30 ng/mL
- AUCt (mean ± SD) [2, 10]: 11.69 ± 9.63 ng·h/mL
- C max (mean ± SD) [2, 10]: 8.04 ± 6.55 ng/mL
- AUCt (mean ± SD) [2, 11]: 9.69 ± 9.81 ng·h/mL
- C max (mean ± SD) [2, 11]: 5.92 ± 4.53 ng/mL
- AUCt (mean ± SD) [2, 12]: 13.10 ± 9.82 ng·h/mL
- C max (mean ± SD) [2, 12]: 9.04 ± 8.07 ng/mL
- C max, one patient with high platelet aggregation (637 AU·min) ([2]; clopidogrel 75 mg, single patient): 23.3 ng/mL
- C max, one subject with high platelet aggregation (747 AU·min) [2, 13]: 2.5 ng/mL
- Plasma concentration at 6 h after clopidogrel administration [2]: below the limit of quantification
- C max (mean ± SD) [2, 5]: 7.13 ± 6.32 ng/mL
- AUCt (mean ± SD) [2, 6]: 11.30 ± 9.58 ng·h/mL
- AUC∞ (mean ± SD) [2, 6]: 11.97 ± 9.75 ng·h/mL
- t max (mean ± SD) [2, 6]: 1.04 ± 0.53 h
- t ½ (mean ± SD) [2, 6]: 0.90 ± 0.86 h
- C max (mean ± SD) [2, 7]: 17.92 ± 20.38 ng/mL
- AUCt (mean ± SD) [2, 8]: 25.04 ± 27.41 ng·h/mL
- AUC∞ (mean ± SD) [2, 8]: 25.69 ± 27.54 ng·h/mL
- t max (mean ± SD) [2, 8]: 0.83 ± 0.29 h
- t ½ (mean ± SD) [2, 8]: 0.84 ± 0.20 h
- C max [1, 14]: 16.4 ng/mL
- C max ([1]; healthy volunteers, clopidogrel 75 mg, ref 32): 11 ng/mL

SMILES: COC(=O)[C@H](c1ccccc1Cl)N1CCc2sccc2C1 [Clopidogrel, (+)-S clopidogrel bisulfate, reference compound]
- AUC(0-inf) ([2]; plasma, 75 mg): 6.29 ± 4.11 ng·h/mL
- AUC(0-t) ([2]; plasma, 75 mg): 5.07 ± 3.8 ng·h/mL
- Vd/F ([2]; plasma, 75 mg): 39200 ± 33500 L
- half-life ([2]; plasma, 75 mg): 1.71 ± 1.28 h
- AUC(0-inf) ([2]; plasma, 300 mg): 21.8 ± 13.3 ng·h/mL
- AUC(0-t) ([2]; plasma, 300 mg): 20.8 ± 13.3 ng·h/mL
- Vd/F ([2]; plasma, 300 mg): 45500 ± 19200 L
- half-life ([2]; plasma, 300 mg): 1.99 ± 0.44 h
- CL/F (mean ± SD) ([2]; patients, oral clopidogrel 75 mg): 18.96 ± 15.89 ×10^3 L/h
- C max (mean ± SD) [2, 5]: 2.04 ± 2.0 ng/mL
- CL/F (mean ± SD) ([2]; patients, single oral clopidogrel 300 mg): 16.98 ± 10.41 ×10^3 L/h
- C max (mean ± SD) [2, 7]: 4.51 ± 3.42 ng/mL
- t max (mean ± SD) [2, 8]: 1.17 ± 0.76 h
- Platelet aggregation, mean ± SD [3, 15]: 166 ± 146 AU·min
- Platelet aggregation, median [3, 15]: 141 AU·min
- Number of patients characterized as non-responders (AUC >468 AU·min) ([3]; clopidogrel 75 mg, 38 patients): two
- Number of patients with low platelet aggregation (AUC <100 AU·min) ([3]; clopidogrel 75 mg, 38 patients): 14 patients
- Platelet aggregation (AUC), one patient with high H4 concentrations ([3]; clopidogrel 75 mg, single patient later excluded from the correlation): 637 AU·min
- Platelet aggregation, one subject with low H4 concentrations [3, 13]: 747 AU·min
- C max ([1]; Argentinean subjects, clopidogrel 75 mg): 0.9 ng/mL
- C max ([1]; Egyptian healthy volunteers, clopidogrel 75 mg): 4.4 ng/mL
- C max ([1]; US healthy volunteers, fasted state, clopidogrel 75 mg): 1.5 ng/mL
- C max ([1]; US healthy volunteers, fed state, clopidogrel 75 mg): 2.5 ng/mL
- Fraction of the absorbed drug transformed by carboxyl esterases into CLPM [4]: Up to 85%

SMILES: COC(=O)[C@H](c1ccccc1Cl)N1CC[C@H](S)/C(=C\C(=O)O)C1 [H3]
- AUCt (mean ± SD) [2, 9]: 6.71 ± 4.47 ng·h/mL
- C max (mean ± SD) [2, 9]: 4.90 ± 4.02 ng/mL
- AUCt (mean ± SD) [2, 10]: 7.88 ± 9.33 ng·h/mL
- C max (mean ± SD) [2, 10]: 5.96 ± 7.69 ng/mL
- AUCt (mean ± SD) [2, 11]: 7.03 ± 5.52 ng·h/mL
- C max (mean ± SD) [2, 11]: 5.00 ± 4.93 ng/mL
- AUCt (mean ± SD) [2, 12]: 7.76 ± 8.16 ng·h/mL
- C max (mean ± SD) [2, 12]: 5.94 ± 6.63 ng/mL
- Plasma concentration at 6 h after clopidogrel administration [2]: below the limit of quantification
- C max (mean ± SD) [2, 5]: 5.29 ± 5.54 ng/mL
- AUCt (mean ± SD) [2, 6]: 7.37 ± 6.71 ng·h/mL
- AUC∞ (mean ± SD) [2, 6]: 7.96 ± 6.85 ng·h/mL
- t max (mean ± SD) [2, 6]: 1.08 ± 0.62 h
- t ½ (mean ± SD) [2, 6]: 0.78 ± 0.78 h
- C max (mean ± SD) [2, 7]: 8.47 ± 1.69 ng/mL
- AUCt (mean ± SD) [2, 8]: 11.24 ± 8.31 ng·h/mL
- AUC∞ (mean ± SD) [2, 8]: 11.70 ± 8.33 ng·h/mL
- t max (mean ± SD) [2, 8]: 0.83 ± 0.29 h
- t ½ (mean ± SD) [2, 8]: 0.72 ± 0.18 h
- C max [1, 14]: 17.8 ng/mL
